# Reference: ChEMBL document CHEMBL1240463, “Synthesis and biological evaluation of (+)-labdadienedial, derivatives and precursors from (+)-sclareolide” (Eur J Med Chem, 2010)
# Activity calls are given as the source filed them. The calls are words filed in the database; no cut-off is given here.
# Columns and labels:
# Aspergillus fumigatus = experiment: Antifungal activity against Aspergillus fumigatus ATCC 204305 after 48 hrs by CLSI M38-A assay; details: ATCC 204305, 48 h
# Aspergillus terreus = experiment: Antifungal activity against Aspergillus terreus CDC 317 at 100 ug/mL after 48 hrs by CLSI M38-A assay
# Trichophyton rubrum = experiment: Antifungal activity against Trichophyton rubrum ATCC 28188 after 6 days by CLSI M38-A assay; details: ATCC 28188, 6 days
# Fusarium oxysporum = experiment: Antifungal activity against Fusarium oxysporum ATCC 48112 after 48 hrs by CLSI M38-A assay; details: ATCC 48112, 48 h
# Aspergillus flavus = experiment: Antifungal activity against Aspergillus flavus ATCC 204304 at 100 ug/mL after 48 hrs by CLSI M38-A assay
# Vero [1] = experiment: Selectivity index, ratio of IC50 for green monkey Vero cells over IC50 for human HeLa cells; format: functional
# Procedure, shortened: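 Selectivity index is the Vero IC50 divided by the HeLa IC50. Both IC50s come from the 48 h MTT assay, each from linear-regression dose-effect curves.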
# [2] = system: Trichophyton mentagrophytes; experiment: Antifungal activity against Trichophyton mentagrophytes ATCC 24198 after 6 days by CLSI M38-A assay; details: ATCC 24198, 6 days
# HeLa = experiment: Cytotoxicity against human HeLa cells after 48 hrs by MTT assay; format: functional, cell-based
# Procedure, shortened: (§1)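 MTT colorimetric assay. HeLa (ATCC CCL-2) and Vero (ATCC CCL-81) cells were grown in MEM with 10% FBS at 37 °C, 5% CO2, then seeded at 1.5×10^4 (HeLa) or 1.25×10^4 (Vero) cells/well. Compound dilutions were added after 24 h and incubated 48 h more. Cell controls had 0.05% DMSO; vincristine was the reference. IC50 came from linear-regression dose-effect curves, mean ± S.E.M. of at least four dilutions in quadruplicate.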
# Candida parapsilosis [3] = experiment: Antifungal activity against Candida parapsilosis ATCC 22019 at 100 ug/mL after 24 hrs by AFSTEUCAST assay; format: functional, organism-based
# Vero [4] = experiment: Cytotoxicity against african green monkey Vero cells after 48 hrs by MTT assay; format: cell-based; details: Chlorocebus sabaeus
# Procedure, shortened: as §1
# Pichia kudriavzevii [5] = experiment: Antifungal activity against Candida krusei ATCC 6258 at 100 ug/mL after 24 hrs by AFSTEUCAST assay; format: functional, organism-based
# Candida albicans [6] = experiment: Antifungal activity against Candida albicans ATCC 10231 at 100 ug/mL after 24 hrs by AFSTEUCAST assay; format: functional, organism-based
# Candida tropicalis [7] = experiment: Antifungal activity against Candida tropicalis CECT 11901 at 100 ug/mL after 24 hrs by AFSTEUCAST assay; format: functional, organism-based
# Pichia kudriavzevii [8] = experiment: Antifungal activity against Candida krusei ATCC 6258 at 6.25 ug/mL after 24 hrs by AFSTEUCAST assay; format: functional, organism-based
# SNU1 = experiment: Cytotoxicity against human SNU1 cells; format: functional, cell-based
# KB = experiment: Cytotoxicity against human KB cells; format: functional; details: read-out: ED50 (the source's name)
# Candida parapsilosis [9] = experiment: Antifungal activity against Candida parapsilosis ATCC 22019 at 6.25 ug/mL after 24 hrs by AFSTEUCAST assay; format: functional, organism-based
# Candida tropicalis [10] = experiment: Antifungal activity against Candida tropicalis CECT 11901 at 12.5 ug/mL after 24 hrs by AFSTEUCAST assay; format: functional, organism-based
# P388 = experiment: Cytotoxicity against mouse P388 cells; format: functional, cell-based
# B16 = experiment: Cytotoxicity against mouse B16 cells; format: functional, cell-based
# Candida albicans [11] = experiment: Antifungal activity against Candida albicans ATCC 10231 at 12.5 ug/mL after 24 hrs by AFSTEUCAST assay; format: functional, organism-based
# Human alphaherpesvirus 1 = experiment: Antiviral activity against HSV1 infected in Vero cells assessed reduction factor at 12.5 ug/ml after 36 hrs by end-point titration technique relative to control; format: functional
# Procedure, shortened: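 HSV-1 (CDC) end-point titration on Vero cells. Two-fold compound dilutions were mixed with one infection dose of virus (TCID50/0.1 mL) for 0.5 h at 37 °C. The mixture was added to confluent monolayers and incubated 36 h at 37 °C, 5% CO2. Reduction factor is the virus titer without compound divided by the titer with compound.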
MIC (Aspergillus fumigatus) [µg/mL],MIC (Trichophyton rubrum) [µg/mL],MIC (Fusarium oxysporum) [µg/mL],MIC [2] [µg/mL],SMILES,Selectivity Index (Vero [1]),IC50 (HeLa) [µg/mL],Activity (Candida parapsilosis [3]),IC50 (Vero [4]) [µg/mL],Activity (Pichia kudriavzevii [5]),Activity (Candida albicans [6]),Activity (Candida tropicalis [7]),other results
0.17,–,–,–,CCC(C)n1ncn(-c2ccc(N3CCN(c4ccc(OCC5COC(Cn6cncn6)(c6ccc(Cl)cc6Cl)O5)cc4)CC3)cc2)c1=O (stereo not given) [ITRACONAZOLE],–,–,–,–,–,–,–,–
2,–,–,–,C[C@@H]1[C@H](O)[C@@H](C)/C=C/C=C/C=C/C=C/C=C/C=C/C=C/[C@H](O[C@@H]2O[C@H](C)[C@@H](O)[C@H](N)[C@@H]2O)C[C@@H]2O[C@](O)(C[C@@H](O)C[C@@H](O)[C@H](O)CC[C@@H](O)C[C@@H](O)CC(=O)O[C@H]1C)C[C@H](O)[C@H]2C(=O)O [AMPHOTERICIN B],–,–,–,–,–,–,–,–
50,50,> 100,39.7,CON(C)C(=O)C[C@H]1[C@@]2(C)CCCC(C)(C)[C@@H]2CC[C@]1(C)O [WEINREB'S AMIDE],1.23,66.8,inactive,82,inactive,inactive,inactive,Activity (Aspergillus terreus): inactive; Activity (Aspergillus flavus): inactive
> 100,> 100,> 100,> 100,C=C1CC[C@H]2C(C)(C)CCC[C@]2(C)[C@H]1C/C=C(/CC(=O)OC)C(=O)OC,2.32,14.5,inactive,33.7,inactive,inactive,inactive,–
> 100,> 100,> 100,> 100,C=C1CC[C@H]2C(C)(C)CCC[C@]2(C)[C@H]1C/C=C(/CC(=O)O)C(=O)O,0.46,84.5,inactive,39,inactive,inactive,inactive,–
> 100,50,> 100,19.8,C=C1CC[C@H]2C(C)(C)CCC[C@]2(C)[C@H]1CC(=O)N(C)OC,2.69,11.7,inactive,31.5,inactive,inactive,inactive,–
79.4,0.62,19.8,1.24,C=C1CC[C@H]2C(C)(C)CCC[C@]2(C)[C@H]1C/C=C(\C=O)CC=O (mixture of isomers) [LABDADIENEDIAL],0.67,19.5,Active,13.1,Active,Active,Active,Activity (Pichia kudriavzevii [8]): Active; IC50 (SNU1): 12 µg/mL; EC50 (KB): 40 µg/mL; Activity (Aspergillus terreus): inactive; Activity (Aspergillus flavus): inactive; Activity (Candida parapsilosis [9]): Active; Activity (Candida tropicalis [10]): Active; IC50 (P388): 4.1 µg/mL; IC50 (B16): 41.2 µg/mL; Activity (Candida albicans [11]): Active; Activity (Human alphaherpesvirus 1): 100
–,–,–,–,CC[C@]1(O)C[C@H]2CN(CCc3c([nH]c4ccccc34)[C@@](C(=O)OC)(c3cc4c(cc3OC)N(C=O)[C@H]3[C@@](O)(C(=O)OC)[C@H](OC(C)=O)[C@]5(CC)C=CCN6CC[C@]43[C@@H]65)C2)C1 [VINCRISTINE],22,0.05,–,1.1,–,–,–,–
> 100,> 100,> 100,> 100,C=C1CC[C@H]2C(C)(C)CCC[C@]2(C)[C@H]1C/C=C(\CO)CCO,0.42,91,inactive,38,inactive,inactive,inactive,–
–,< 0.078,–,0.0312,CN(C/C=C/C#CC(C)(C)C)Cc1cccc2ccccc12 [TERBINAFINE],–,–,–,–,–,–,–,–
> 100,31.5,> 100,31.5,C=C1CCC2C(C)(C)CCC[C@]2(C)[C@H]1CC=O (stereo not given in full),4.11,2.6,inactive,10.7,inactive,inactive,inactive,IC50 (SNU1): 3.9 µg/mL; IC50 (P388): 0.16 µg/mL; IC50 (B16): 30.8 µg/mL
